Measured values reported in the RNAGym collection of RNA variant scans (doi:10.1002/anie.201605470).

B1: Osa-1-4 twister ribozyme (parent)
chain: CCGCCUAACACUGCCAAUGCCGGUCCCAAGCCCGGAUAAAAGUGGAGGGGGCGG

Variants of: B1
Assay: self-cleavage, relative activity (ratio to wild type); higher = more cleavage; co-transcriptional
In short: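 A DNA template was synthesised for a 54-nucleotide twister ribozyme from Oryza sativa, with 97 % wild-type base and 1 % of each other base at each of the 48 positions downstream of the cleavage site. The ribozyme cleaved itself co-transcriptionally during 2 h of in vitro transcription at 37 °C. Reverse transcription with a template-switching oligonucleotide, PCR amplification and deep sequencing followed, and cleavage status came from reads with or without upstream sequence. Relative activity is the fraction cleaved normalised to wild type.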

Variant | self-cleavage
CCGCCUAAGACUGCCAAUCCCGGUCCCAAGCCCGGAUAAAAGUGGAGGGGGCGG | 0.06
CCGCCUAAGACUGCCAAUACCGGUCCCAAGCCCGGAUAAAAGUGGAGGGGGCGG | 0.2
CCGCCUAAGACUGCCAAUUCCGGUCCCAAGCCCGGAUAAAAGUGGAGGGGGCGG | 0.11
CCGCCUAAAACUGCCAAUGCCGGUCCCAAGCCCGGAUAAAAGUGGAGGGGCCGG | 0.02
CCGCCUAAAACUGCCAAUGCCGGUCCCAAGCCCGGAUAAAAGUGGAGGGGUCGG | 0.05
CCGCCUAAAACUGCCAAUGCCGGUCCCAAGCCCGGAUAAAAGUGGAGGGGACGG | 0.13
CCGCCUAAGACUGCCAAUGCCGGUCCCAAGCCCGGAUAAAAGUGGAGGGGGCGG | 0.93
CCGCCUAAAACUGCCAAUGCCGGUCCCAAGCCCGGAUAAAAGUGGAGGUGGCGG | 0.03
CCGCCUAAAACUGCCAAUGCCGGUCCCAAGCCCGGAUAAAAGUGGAGGCGGCGG | 0.02
CCGCCUAAAACUGCCAAUGCCGGUCCCAAGCCCGGAUAAAAGUGGAGGAGGCGG | 0.04
CCGCCUAAAACUGCCAAUGCCGGUCCCAAGCCCGGAUAAAAGUGUAGGGGGCGG | 0.03
CCGCCUAAAACUGCCAAUGCCGGUCCCAAGCCCGGAUAAAAGUGCAGGGGGCGG | 0.01
CCGCCUAAGACUGCCAAUGCCCGUCCCAAGCCCGGAUAAAAGUGGAGGGGGCGG | 0.05
CCGCCUAAGACUGCCAAUGCCUGUCCCAAGCCCGGAUAAAAGUGGAGGGGGCGG | 0.14
CCGCCUAAGACUGCCAAUGCCAGUCCCAAGCCCGGAUAAAAGUGGAGGGGGCGG | 0.15
CCGCCUAAGACUACCAAUGCCGGUCCCAAGCCCGGAUAAAAGUGGAGGGGGCGG | 0.06
CCGCCUAAGACUCCCAAUGCCGGUCCCAAGCCCGGAUAAAAGUGGAGGGGGCGG | 0.03
CCGCCUAAGACUUCCAAUGCCGGUCCCAAGCCCGGAUAAAAGUGGAGGGGGCGG | 0.03
CCGCCUAAAACUGCCAAUGCCGGUCCCAAGCCCGGAUAAAAGUGGAGGGGGCCG | 0.03
CCGCCUAAAACUGCCAAUGCCGGUCCCAAGCCCGGAUAAAAGUGGAGGGGGCAG | 0.29
CCGCCUAAAACUGCCAAUGCCGGUCCCAAGCCCGGAUAAAAGUGGAGGGGGCUG | 0.09
CCGCCUAAAACUGCCAAUGCCGGUCCCAAGCCCGGAUAAAAGUGGAGAGGGCGG | 0.02
CCGCCUAAAACUGCCAAUGCCGGUCCCAAGCCCGGAUAAAAGUGGAGUGGGCGG | 0.02
CCGCCUAAAACUGCCAAUGCCGGUCCCAAGCCCGGAUAAAAGUGGAGCGGGCGG | 0.02
CCGCCUAAAACUGCCAAUGCCGGUCCCAAGCCCGGAUAAAAGUGGAUGGGGCGG | 0.03

Variant | self-cleavage
CCGCCUAAAACUGCCAAUGCCGGUCCCAAGCCCGGAUAAAAGUGGAAGGGGCGG | 0.05
CCGCCUAAAACUGCCAAUGCCGGUCCCAAGCCCGGAUAAAAGUGGACGGGGCGG | 0.03
CCGCCUAAAACUGCCAAAGCCGGUCCCAAGCCCGGAUAAAAGUGGAGGGGGCGG | 0.47
CCGCCUAAAACUGCCAAGGCCGGUCCCAAGCCCGGAUAAAAGUGGAGGGGGCGG | 0.31
CCGCCUAAAACUGCCAACGCCGGUCCCAAGCCCGGAUAAAAGUGGAGGGGGCGG | 0.19
CCGCCUAAAACUGCCAAUGCCGGUCCCAAGCCCGGAUAAAAGUGGAGGGGGCGA | 0.43
CCGCCUAAAACUGCCAAUGCCGGUCCCAAGCCCGGAUAAAAGUGGAGGGGGCGC | 0.34
CCGCCUAAAACUGCCAAUGCCGGUCCCAAGCCCGGAUAAAAGUGGAGGGGGCGU | 0.36
CCGCCUAAAACUGCCAAUGCCGGUCCCAAGCCCGGAUAAAAGCGGAGGGGGCGG | 0.07
CCGCCUAAAACUGCCAAUGCCGGUCCCAAGCCCGGAUAAAAGGGGAGGGGGCGG | 0.14
CCGCCUAAAACUGCCAAUGCCGGUCCCAAGCCCGGAUAAAAGAGGAGGGGGCGG | 0.37
CCGCCUAAGACUGCCAAUGCCGAUCCCAAGCCCGGAUAAAAGUGGAGGGGGCGG | 0.24
CCGCCUAAAACUGCCAAUGCCGGUCCCAAGCCCGGAUAAAAGUGGAGGGAGCGG | 0.13
CCGCCUAAAACUGCCAAUGCCGGUCCCAAGCCCGGAUAAAAGUGGAGGGCGCGG | 0.38
CCGCCUAAAACUGCCAAUGCCGGUCCCAAGCCCGGAUAAAAGUGGAGGGUGCGG | 0.5
CCGCCUAAAACUGCCAAUGCCGGACCCAAGCCCGGAUAAAAGUGGAGGGGGCGG | 0.04
CCGCCUAAAACUGCCAAUGCCGGCCCCAAGCCCGGAUAAAAGUGGAGGGGGCGG | 0.07
CCGCCUAAAACUGCCAAUGCCGGGCCCAAGCCCGGAUAAAAGUGGAGGGGGCGG | 0.07
CCGCCUAAAACAGCCAAUGCCGGUCCCAAGCCCGGAUAAAAGUGGAGGGGGCGG | 0.16
CCGCCUAAAACGGCCAAUGCCGGUCCCAAGCCCGGAUAAAAGUGGAGGGGGCGG | 0.08
CCGCCUAAAACCGCCAAUGCCGGUCCCAAGCCCGGAUAAAAGUGGAGGGGGCGG | 0.1
CCGCCUAAAACUGCCAAUGCCGGUCCCAAGCCCGGAAAAAAGUGGAGGGGGCGG | 0.28
CCGCCUAAAACUGCCAAUGCCGGUCCCAAGCCCGGAGAAAAGUGGAGGGGGCGG | 0.53
CCGCCUAAAACUGCCAAUGCCGGUCCCAAGCCCGGACAAAAGUGGAGGGGGCGG | 0.53
